The subject of test [1] is Neisseria meningitidis. Kind of test: Inhibition of Neisseria meningitidis alpha-1,4-galactosyltransferase at 25 to 100 uM using lactose as substrate preincubated for 10 mins in presence of UDP-Gal followed by substrate addition measured after 20 mins. The essentials:
(§1)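 LgtC pre-incubated 10 min at 30 °C with inhibitor (DMSO, 10% final) and UDP-Gal 28 µM in 13 mM HEPES pH 7.0 with MnCl2 5 mM, CIP 10 U/mL, lysozyme 1 mg/mL, 0.01% Triton; lactose 2 mM then added, 20 min at 30 °C; malachite green absorbance at 620 nm converted via UDP calibration; triplicate.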

The species named for test [2] is Bos taurus. The experiment in a line: Inhibition of bovine beta-1,4-galactosyltransferase at 100 uM using GLcNAc as substrate in presence of UDP-Gal measured after 20 mins by malachite green dye-based assay.
Test [3] in a line: Inhibition of Neisseria meningitidis alpha-1,4-galactosyltransferase using lactose as substrate in presence of UDP-Gal measured after 20 min by malachite green dye-based assay. Summed up:
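Recombinant LgtC, pre-activated with DTT (10 mM, 1:1, 30 min, 30 °C). Reaction contained MnCl2 5 mM, CIP 10 U/mL, lysozyme 1 mg/mL, Triton 0.01%, 13 mM HEPES pH 7.0, lactose 2 mM, inhibitor 0.1–100 µM (10% DMSO final), UDP-Gal 28 µM. No pre-incubation; 20 min at 30 °C. Released phosphate read by malachite green at 620 nm against a UDP calibration curve. Turnover adjusted to 20–50%. IC50 from sigmoidal fit of background-corrected % activity; at least triplicate.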

For test [4], the system named is Neisseria meningitidis. Kind of test: Inhibition of Neisseria meningitidis alpha-1,4-galactosyltransferase assessed as enzyme activity at 100 uM using beta-lactose as substrate preincubated for 10 mins in presence of UDP-Gal donor followed by substrate addition incubated for 20 mins measured before diafiltration by colorimetric analysis (reference value: 84%). Summed up: (§2)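 DTT-activated LgtC pre-incubated with inhibitor (100 µM) or DMSO plus UDP-Gal 28 µM, 10 min at 30 °C; lactose 2 mM added, 20 min at 30 °C. Activity measured in samples taken before, and after diafiltration (10 kDa cut-off, 4 °C, two 50 min spins with one HEPES pH 7.0 wash), under standard conditions (2 mM lactose, 28 µM UDP-Gal, 20 min, 30 °C), malachite green readout.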

Test [5] relates to Neisseria meningitidis. Kind of test: Inhibition of Neisseria meningitidis alpha-1,4-galactosyltransferase C246S mutant expressed in Escherichia coli BL21(DE3) at 100 uM using lactose as substrate in presence of UDP-Gal measured after 20 min by malachite green dye-based assay. Summed up:
(§3)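 Mutant LgtC (His-tag purified, Superdex 200), DTT-activated (10 mM, 1:1, 30 min, 30 °C), no pre-incubation with inhibitor. Final: 2 mM lactose, 28 µM UDP-Gal, 5 mM MnCl2, phosphatase CIP 10 U/mL, lysozyme 1 mg/mL, 0.01% Triton, 13 mM HEPES pH 7.0, 10% DMSO; 20 min, 30 °C. UDP read at 620 nm vs UDP calibration, background-corrected; triplicate.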

For test [6], the system named is Neisseria meningitidis. Kind of test: Inhibition of Neisseria meningitidis alpha-1,4-galactosyltransferase assessed as enzyme activity at 100 uM using beta-lactose as substrate in presence of UDP-Gal donor/lactose acceptor incubated for 20 mins measured after diafiltration by colorimetric analysis (reference value: 85 %). The essentials:
as §2

Test [7] is described as follows: Binding affinity to L-cysteine assessed as covalent adduct formation at 0.06 mmol by 1H NMR analysis. Particulars: TDE = time-dependent effect. The essentials:
(§4)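 Amino acid (0.06 mmol; cysteine in d6-DMSO, serine in D2O) added to inhibitor (0.06 mmol) in d6-DMSO in an NMR tube, mixed by shaking; 1H-NMR (400 MHz) recorded at 298 K at time points from 0-190 min to follow adduct formation.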

The target in test [8] is T1, Galactoside alpha-(1,2)-fucosyltransferase 2 (Homo sapiens) (UniProt Q10981).
T1 sequence (whole entry): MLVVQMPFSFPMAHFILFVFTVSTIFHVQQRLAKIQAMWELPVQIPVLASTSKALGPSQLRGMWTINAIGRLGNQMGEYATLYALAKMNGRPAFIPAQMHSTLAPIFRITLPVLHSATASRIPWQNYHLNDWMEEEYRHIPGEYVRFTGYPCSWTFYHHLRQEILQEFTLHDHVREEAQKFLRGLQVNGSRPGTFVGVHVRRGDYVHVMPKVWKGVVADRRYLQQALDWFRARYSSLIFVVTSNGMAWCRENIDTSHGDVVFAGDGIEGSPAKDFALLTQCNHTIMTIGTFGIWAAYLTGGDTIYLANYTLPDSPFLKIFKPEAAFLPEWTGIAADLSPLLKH
Kind of test: Inhibition of human fucosyltransferase2 at 150 uM using alpha-lactose as substrate in presence of GDP-Fuc measured after 20 mins by malachite green dye-based assay.

The nature of test [9]: Binding affinity to L-lysine assessed as adduct formation at 0.06 mmol by 1H NMR analysis. Summed up: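 Lysine (0.06 mmol in D2O) mixed with inhibitor (0.06 mmol) in d6-DMSO in an NMR tube by shaking; 1H-NMR spectra at 400 MHz, 298 K, taken at time points over 0-190 min.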
The test system of test [10] is Pasteurella multocida. Kind of test: Inhibition of Pasteurella multocida alpha-2,3-sialyltransferase at 150 uM using beta-lactose as substrate in presence of CMP-Neu5Ac measured after 20 mins by malachite green dye-based assay.
Test [11] deals with Intestinal-type alkaline phosphatase (Bos taurus) (UniProt P19111). The experiment in a line: Inhibition of calf intestinal alkaline […] at 0.1 to 100 uM using UDP as substrate after 20 mins by malachite green dye-based assay.
Sequence of Intestinal-type alkaline phosphatase (Bos taurus) (P19111 20-506 limits assumed): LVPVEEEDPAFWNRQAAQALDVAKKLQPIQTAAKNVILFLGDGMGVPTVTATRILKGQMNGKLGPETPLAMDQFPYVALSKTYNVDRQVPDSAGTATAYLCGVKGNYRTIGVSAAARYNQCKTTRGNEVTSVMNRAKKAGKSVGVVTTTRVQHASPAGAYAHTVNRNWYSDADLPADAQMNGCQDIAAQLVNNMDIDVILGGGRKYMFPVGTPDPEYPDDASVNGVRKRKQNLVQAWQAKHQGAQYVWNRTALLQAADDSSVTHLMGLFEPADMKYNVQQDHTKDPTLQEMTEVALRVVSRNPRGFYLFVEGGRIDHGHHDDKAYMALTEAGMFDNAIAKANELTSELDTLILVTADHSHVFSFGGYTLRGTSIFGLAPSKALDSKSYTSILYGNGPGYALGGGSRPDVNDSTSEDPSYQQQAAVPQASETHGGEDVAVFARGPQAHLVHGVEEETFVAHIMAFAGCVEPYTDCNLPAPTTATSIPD
For test [12], the system named is Neisseria meningitidis. Kind of test: Inhibition of Neisseria meningitidis alpha-1,4-galactosyltransferase at 0.1 to 100 uM using lactose as substrate after 20 mins in presence of UDP-Gal and measured in presence of varying acceptor concentration by malachite green dye-based assay. The essentials:
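Activated LgtC with inhibitor (0.1-100 µM), UDP-Gal 28 µM, lactose varied 2-50 mM, MnCl2 5 mM, CIP 10 U/ml, lysozyme 1 mg/ml, 0.01% Triton in 13 mM HEPES pH 7.0, no pre-incubation; 20 min at 30 °C, donor turnover 20-50%; malachite green detection of UDP; triplicate.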

Test [13] in a line: Binding affinity to L-serine assessed as covalent adduct formation at 0.06 mmol by 1H NMR analysis. The essentials:
as §4

The test system of test [14] is Neisseria meningitidis. Kind of test: Inhibition of Neisseria meningitidis alpha-1,4-galactosyltransferase C246A mutant expressed in Escherichia coli BL21(DE3) at 100 uM using lactose as substrate in presence of UDP-Gal measured after 20 min by malachite green dye-based assay. The essentials:
as §3

Test [15] has as its system Neisseria meningitidis. Kind of test: Binding affinity to Neisseria meningitidis alpha-1,4-galactosyltransferase assessed as covalent adduct formation at 100 uM after 20 mins by mass spectrometric analysis. Summed up:
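LgtC stock without DTT activation, diluted in 13 mM HEPES pH 7.0, incubated with inhibitor (100 or 50 µM, added in DMSO; 10% final DMSO) for 20 min at 30 °C; samples injected directly for electrospray MS to detect protein-inhibitor adducts.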

Test [16] has as its system Neisseria meningitidis. The experiment in a line: Competitive inhibition of Neisseria meningitidis alpha-1,4-galactosyltransferase at 1 to 5 uM using lactose as substrate measured after 20 mins in presence of fixed concentration of UDP-Gal donor and varying concentration of lactose acceptor by Dixon/Cornish-Bowden plot analysis. The essentials:
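Acceptor kinetics using standard protocol without pre-incubation: DTT-activated LgtC, UDP-Gal fixed at 100 µM, inhibitor 1, 2, 3, 4, 5 µM, lactose 5, 15, 25 mM, with 5 mM MnCl2, CIP 10 U/ml, lysozyme 1 mg/ml, 0.01% Triton, 13 mM HEPES pH 7.0, 10% DMSO; 20 min at 30 °C, donor turnover <10%; UDP released read by malachite green.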

Test [17] has as its system Neisseria meningitidis. Kind of test: Inhibition of Neisseria meningitidis alpha-1,4-galactosyltransferase at 25 to 50 uM using lactose as substrate preincubated for 10 mins in presence of UDP-Gal followed by substrate addition measured after 20 mins. Summed up:
as §1

pIC50: −log10 of the molar value. Active and inactive are the calls of the source.

As to `Cc1nn(-c2ccccc2)c(O)c1Cc1ccccc1C(F)(F)F`, the inhibition result in test [1] was “inactive”.

Consider `CC1=NN(c2ccccc2)C(=O)/C1=C\c1ccccc1C(F)(F)F`, for which the inhibition entry in test [2], in test [8], in [10], in test [11], in test [12] and in [14] was “inactive” in each case. Further, the pIC50 in [3] was 4.57. The inhibition was determined as 30% in test [4] and 23% in [6]. In addition, the inhibition result in test [5] and in test [16] was “Active” in each case. Further, in test [7], the Activity entry is “Tde”. Further, the outcome in test [9] and in test [13] was inactive. Further, the outcome in [15] was Active.

On to `COc1ccc(/C=C2\SC(=S)N(c3ccccc3)C2=O)cc1Br`, for which the inhibition result in [1] and in test [17] was “inactive” throughout.

The record behind these values is ChEMBL document CHEMBL4052634, “Covalent inhibitors of LgtC: A blueprint for the discovery of non-substrate-like inhibitors for bacterial glycosyltransferases” (Bioorg Med Chem, 2017).
